Entries after “also recorded” stand apart in the source; their conditions may differ. Structures can show the parent of a compound that is named as a salt.
Assays:
LSD1 [1] = target: T1, LSD1 (Homo sapiens, UniProt O60341); conditions: read-out: IC50 against LSD1; cited from earlier work
[2] = target: T2, binding between p300 HAT and histone H4 (Homo sapiens, UniProt Q09472); assay: ALPHA assay of p300 HAT-histone H4 peptide binding
T2 sequence (Q09472 1195-1673): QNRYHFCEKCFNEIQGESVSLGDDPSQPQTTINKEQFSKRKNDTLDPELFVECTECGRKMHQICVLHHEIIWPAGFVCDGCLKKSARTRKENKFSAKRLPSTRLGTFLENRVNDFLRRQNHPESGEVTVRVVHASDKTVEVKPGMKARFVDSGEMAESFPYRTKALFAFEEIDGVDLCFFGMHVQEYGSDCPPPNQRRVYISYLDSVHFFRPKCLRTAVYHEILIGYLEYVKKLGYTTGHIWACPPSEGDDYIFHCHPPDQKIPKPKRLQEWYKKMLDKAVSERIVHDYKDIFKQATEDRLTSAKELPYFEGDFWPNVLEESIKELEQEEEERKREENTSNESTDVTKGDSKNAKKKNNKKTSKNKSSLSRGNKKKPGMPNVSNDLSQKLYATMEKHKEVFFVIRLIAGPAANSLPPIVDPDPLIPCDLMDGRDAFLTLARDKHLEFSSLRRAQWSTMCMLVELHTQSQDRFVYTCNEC

Kasumi-1 leukemia cells = assay: Western blot of cellular histone H3 lysine acetylation; format: cell-based, human; conditions: Kasumi-1 cells, 12h, 5 and 10 μM
In short: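 Kasumi-1 cells (10⁶ per well) were exposed to test compound at various concentrations for 12 h. Total histones were extracted with a kit, and 2 μg protein was resolved by SDS-PAGE and transferred to PVDF. Blots were probed with antibodies to H3K9Ac, H3K18Ac, H3K27Ac and total H3, then an anti-rabbit IgG secondary.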

[3] = target: T3, HAT domain (1195-1673) of human p300 (Homo sapiens, UniProt Q09472); assay: p300 HAT inhibition assay; format: biochemical; conditions: for inhibitory activity against p300 HAT (in words): initial screen at 10 μM; for inhibition at 10 µM: read-out: inhibition of p300 HAT at 10 μM
T3 sequence (Q09472 1195-1673): T2 sequence (Q09472 1195-1673)

Myst3 = Myst3 (Homo sapiens, UniProt Q92794); assay: Myst3 HAT inhibition assay; format: biochemical
Sequence of Myst3 (Q92794 whole entry): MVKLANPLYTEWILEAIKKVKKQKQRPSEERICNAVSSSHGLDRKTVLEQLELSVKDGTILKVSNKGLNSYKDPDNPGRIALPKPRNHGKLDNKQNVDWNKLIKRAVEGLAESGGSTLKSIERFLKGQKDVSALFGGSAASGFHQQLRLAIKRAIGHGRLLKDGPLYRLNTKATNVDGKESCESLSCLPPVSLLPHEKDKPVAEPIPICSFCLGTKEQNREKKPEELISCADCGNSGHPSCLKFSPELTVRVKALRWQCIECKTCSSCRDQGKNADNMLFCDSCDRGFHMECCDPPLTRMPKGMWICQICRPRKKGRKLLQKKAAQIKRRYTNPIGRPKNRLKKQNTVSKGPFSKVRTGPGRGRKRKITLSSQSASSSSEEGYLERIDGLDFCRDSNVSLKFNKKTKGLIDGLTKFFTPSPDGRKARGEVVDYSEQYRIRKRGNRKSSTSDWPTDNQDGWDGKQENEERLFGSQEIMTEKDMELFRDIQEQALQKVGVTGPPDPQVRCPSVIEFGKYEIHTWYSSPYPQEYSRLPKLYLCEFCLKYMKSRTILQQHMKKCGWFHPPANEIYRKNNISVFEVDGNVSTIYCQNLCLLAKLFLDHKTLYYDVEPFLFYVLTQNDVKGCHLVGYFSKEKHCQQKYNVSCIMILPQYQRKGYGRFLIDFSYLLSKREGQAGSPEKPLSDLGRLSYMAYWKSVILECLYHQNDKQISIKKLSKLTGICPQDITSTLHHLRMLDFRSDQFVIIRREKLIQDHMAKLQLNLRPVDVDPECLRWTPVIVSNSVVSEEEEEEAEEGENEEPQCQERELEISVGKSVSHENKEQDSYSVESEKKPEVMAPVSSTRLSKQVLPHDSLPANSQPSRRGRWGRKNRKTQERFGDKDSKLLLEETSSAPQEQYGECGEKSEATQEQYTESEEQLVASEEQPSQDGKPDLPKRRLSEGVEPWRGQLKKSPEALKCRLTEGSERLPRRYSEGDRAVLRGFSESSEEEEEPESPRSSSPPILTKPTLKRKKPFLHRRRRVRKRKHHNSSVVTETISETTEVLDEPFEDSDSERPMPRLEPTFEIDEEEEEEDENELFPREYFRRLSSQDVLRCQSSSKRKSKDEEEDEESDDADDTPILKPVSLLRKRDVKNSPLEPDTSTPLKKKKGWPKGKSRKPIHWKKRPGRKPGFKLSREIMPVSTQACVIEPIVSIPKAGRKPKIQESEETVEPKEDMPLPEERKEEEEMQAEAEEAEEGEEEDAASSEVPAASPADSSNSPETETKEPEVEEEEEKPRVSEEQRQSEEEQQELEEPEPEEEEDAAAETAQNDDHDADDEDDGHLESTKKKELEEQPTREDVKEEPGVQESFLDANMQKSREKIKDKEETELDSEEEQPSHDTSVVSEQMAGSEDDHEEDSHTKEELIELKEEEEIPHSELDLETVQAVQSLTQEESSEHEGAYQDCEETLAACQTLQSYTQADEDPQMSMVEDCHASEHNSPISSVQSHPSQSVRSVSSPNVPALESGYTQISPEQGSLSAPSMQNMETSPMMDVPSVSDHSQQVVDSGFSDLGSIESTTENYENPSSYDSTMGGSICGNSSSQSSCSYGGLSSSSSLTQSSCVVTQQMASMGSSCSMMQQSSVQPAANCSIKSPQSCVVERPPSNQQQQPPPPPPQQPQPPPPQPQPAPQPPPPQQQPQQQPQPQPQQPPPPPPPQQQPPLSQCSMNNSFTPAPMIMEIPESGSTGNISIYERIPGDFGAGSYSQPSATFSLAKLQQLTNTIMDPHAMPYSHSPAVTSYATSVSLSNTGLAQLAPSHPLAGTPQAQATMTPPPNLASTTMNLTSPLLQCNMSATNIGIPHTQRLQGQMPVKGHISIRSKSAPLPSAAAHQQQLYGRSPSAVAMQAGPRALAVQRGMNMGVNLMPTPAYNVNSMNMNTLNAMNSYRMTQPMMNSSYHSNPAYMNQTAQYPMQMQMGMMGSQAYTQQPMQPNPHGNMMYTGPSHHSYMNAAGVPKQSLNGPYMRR
In short: (§1)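 Radiometric acetyltransfer assay. HAT enzyme (10 nM) was preincubated with test compound for 10 min at 25 °C in 50 mM phosphate buffer, pH 7.0, with 0.01% Brij-35. After 30 min at 25 °C, stopped with 6 N formic acid. Spotted on P81 paper, washed 3× in 50 mM NaHCO₃, scintillation counted.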

LSD1 [4] = target: T1, LSD1; assay: LSD1 inhibition; format: biochemical
PCAF = PCAF (Homo sapiens, UniProt Q92831); assay: PCAF HAT inhibition assay; format: biochemical
Sequence of PCAF (Q92831 whole entry): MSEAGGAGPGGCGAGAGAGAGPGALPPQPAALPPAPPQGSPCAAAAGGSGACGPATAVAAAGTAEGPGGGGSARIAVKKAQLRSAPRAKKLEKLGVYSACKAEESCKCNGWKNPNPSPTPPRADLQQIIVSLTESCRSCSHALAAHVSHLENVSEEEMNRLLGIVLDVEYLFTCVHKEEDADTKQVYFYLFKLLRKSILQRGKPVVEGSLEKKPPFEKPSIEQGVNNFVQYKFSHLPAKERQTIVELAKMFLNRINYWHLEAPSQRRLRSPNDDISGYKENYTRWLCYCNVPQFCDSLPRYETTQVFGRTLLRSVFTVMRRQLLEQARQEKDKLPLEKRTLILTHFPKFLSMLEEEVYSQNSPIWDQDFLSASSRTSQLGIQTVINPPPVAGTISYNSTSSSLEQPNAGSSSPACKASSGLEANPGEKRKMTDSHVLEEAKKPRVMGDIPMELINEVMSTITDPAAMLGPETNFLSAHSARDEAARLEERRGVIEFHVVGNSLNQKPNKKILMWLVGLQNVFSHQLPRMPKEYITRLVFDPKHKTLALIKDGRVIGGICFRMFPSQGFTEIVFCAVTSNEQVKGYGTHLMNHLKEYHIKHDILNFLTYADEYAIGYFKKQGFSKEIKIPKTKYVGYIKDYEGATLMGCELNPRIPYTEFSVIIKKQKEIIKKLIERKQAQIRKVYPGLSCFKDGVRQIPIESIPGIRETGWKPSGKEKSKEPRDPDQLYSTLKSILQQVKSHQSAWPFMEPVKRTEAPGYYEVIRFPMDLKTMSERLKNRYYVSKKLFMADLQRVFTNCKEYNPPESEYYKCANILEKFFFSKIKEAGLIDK
In short: as §1

PANC-1 = conditions: read-out: Antiproliferative activity EC50; cited from earlier work
MDA-PANC-28 = conditions: read-out: Antiproliferative activity EC50; cited from earlier work
MCF-7 = conditions: read-out: Antiproliferative activity EC50; cited from earlier work

Q: Which IC50 (LSD1 [1]) does the source give for `c1ccc(-c2cc(OCC3CCNCC3)cnc2-c2ccccc2)cc1` [Compound 1, 5,6-diphenyl-3-(piperidin-4-ylmethoxy)pyridine] here?
A: > 100 µM

Q: Which IC50 (LSD1 [1]) does the source give for `Cc1ccc(-c2ncc(OCC3CCNCC3)cc2-c2ccc(CO)cc2)cc1` [Compound 2] here?
A: > 100 µM

Q: For `Brc1ccc(-c2ncc(OCC3CCNCC3)nc2-c2ccc(Br)cc2)cc1` [Compound 3], which IC50 (LSD1 [1]) is on record?
A: 52.4 µM

Q: And the “effect on p300 HAT-histone H4 binding (in words)” value (from here on “effect”) [2]?
A: can dose-dependently disrupt the binding

Q: Which “acetylation of H3K9 in cells” value (Kasumi-1 leukemia cells) does the source give for `NCCCOc1cnc(-c2ccc(Br)cc2)c(-c2ccc(Br)cc2)n1` [Compound 6, 3-((5,6-bis(4-bromophenyl)pyrazin-2-yl)oxy)propan-1-amine hydrochloride] here?
A: did not significantly reduce

Q: And the “acetylation of H3K18 in cells” value (Kasumi-1 leukemia cells)?
A: did not significantly reduce

Q: What about the “acetylation of H3K27 in cells” value (Kasumi-1 leukemia cells) of the same molecule?
A: did not significantly reduce

Q: And the “effect” value [2]?
A: not significantly inhibited

Q: What about the “disruption of p300 HAT-histone H4 binding at 100 μM (in words)” value ([2]; 100 μM) of the same molecule?
A: did not significantly disrupt the binding

Q: With `NCCOc1cnc(-c2ccc(Br)cc2)c(-c2ccc(Br)cc2)n1` [Compound 8, 2-((5,6-bis(4-bromophenyl)pyrazin-2-yl)oxy)ethan-1-amine hydrochloride] as the molecule, how does the “inhibitory activity against p300 HAT (in words)” value (“inhibitory activity” below) [3] read?
A: weak inhibitors

Q: With `CNCCOc1cnc(-c2ccc(Br)cc2)c(-c2ccc(Br)cc2)n1` [Compound 9, 2-((5,6-bis(4-bromophenyl)pyrazin-2-yl)oxy)-N-methylethan-1-amine hydrochloride] as the molecule, how does the “inhibitory activity” value [3] read?
A: weak inhibitors

Q: With `CC(=O)NCCOc1cnc(-c2ccc(Br)cc2)c(-c2ccc(Br)cc2)n1` [Compound 10, N-(2-((5,6-bis(4-bromophenyl)pyrazin-2-yl)oxy)ethyl)acetamide hydrochloride] as the molecule, how does the “inhibitory activity” value [3] read?
A: inactive

Q: With `N#Cc1ccc(-c2nc(OCC3CCNCC3)cnc2-c2ccc(Br)cc2)cc1` [Compound 22] as the molecule, how does the “inhibitory activity” value [3] read?
A: failed to improve the inhibitory activity

Q: For `N#Cc1ccc(-c2ncc(OCC3CCNCC3)nc2-c2ccc(Br)cc2)cc1` [Compound 23], which “inhibitory activity” value [3] is on record?
A: failed to improve the inhibitory activity

Q: What does the source list for `NCc1ccc(-c2ncc(OCC3CCNCC3)nc2-c2ccc(CN)cc2)cc1` [Compound 27, ((5-(Piperidin-4-ylmethoxy)pyrazine-2,3-diyl)bis(4,1-phenylene))dimethanamine Hydrochloride]?
A: acetylation of H3K9 in cells (Kasumi-1 leukemia cells): dose-dependently inhibit; acetylation of H3K18 in cells (Kasumi-1 leukemia cells): not significantly affected; acetylation of H3K27 in cells (Kasumi-1 leukemia cells): dose-dependently inhibit; activity enhancement against p300 HAT compared to compound 3 ([3]; relative to compound 3): ~ 2 fold

Q: For `c1cc(-c2ccc(-c3ncc(OCC4CCNCC4)nc3-c3ccc(-c4ccoc4)cc3)cc2)co1` [Compound 29, 2,3-bis(4-(Furan-3-yl)phenyl)-5-(piperidin-4-ylmethoxy)pyrazine hydrochloride], which “acetylation of H3K9 in cells” value (Kasumi-1 leukemia cells) is on record?
A: almost depleted

Q: And the “acetylation of H3K18 in cells” value (Kasumi-1 leukemia cells)?
A: significantly inhibited

Q: What about the “acetylation of H3K27 in cells” value (Kasumi-1 leukemia cells) of the same molecule?
A: almost depleted

Q: What about the “inhibition of Myst3 activity at 100 μM (in words)” value (Myst3) of the same molecule?
A: did not significantly inhibit

Q: And the “inhibition of LSD1 activity at 100 μM (in words)” value (LSD1 [4])?
A: did not significantly inhibit

Q: And the “inhibition of PCAF activity at 100 μM (in words)” value (PCAF)?
A: did not significantly inhibit

Q: And the “mode of inhibition against cofactor Ac-CoA” value ([3]; IC50 versus Ac-CoA 1 - 50 μM)?
A: likely non-competitive against the enzyme cofactor Ac-CoA

Q: What about the “mode of inhibition against substrate histone” value ([3]; IC50 versus histone peptide 2 - 100 μM) of the same molecule?
A: competitive against the substrate histone

Q: And the “more activity against p300 HAT than initial lead compound 3” value ([3]; relative to compound 3)?
A: > 4 ×

Q: And the “effect” value [2]?
A: can dose-dependently disrupt the binding

Q: For `c1ccc(-c2ccc(-c3ncc(OCC4CCNCC4)nc3-c3ccc(-c4ccccn4)cc3)cc2)nc1` [Compound 30, 5-(Piperidin-4-ylmethoxy)-2,3-bis(4-(pyridin-2-yl)phenyl)pyrazine hydrochloride], which inhibition at 10 µM [3] is on record?
A: 37 to 39%

Q: With `c1cc(-c2ccc(-c3ncc(OCC4CCNCC4)nc3-c3ccc(-c4ccncc4)cc3)cc2)ccn1` [Compound 31, 5-(Piperidin-4-ylmethoxy)-2,3-bis(4-(pyridin-4-yl)phenyl)pyrazine hydrochloride] as the molecule, how does the inhibition at 10 µM [3] read?
A: 37 to 39%

Q: With `CNC(=O)Nc1ccc2c(c1)CC[C@@]21OC(=O)N(CC(=O)N(Cc2ccc(F)cc2)[C@@H](C)C(F)(F)F)C1=O` [Compound A-485] as the molecule, how does the EC50 (PANC-1) read?
A: > 30 µM

Q: What about the EC50 (MDA-PANC-28) of the same molecule?
A: > 30 µM

Q: What about the EC50 (MCF-7) of the same molecule?
A: > 30 µM

Q: What about the “effect” value [2] of the same molecule?
A: not significantly inhibited; also recorded: did not affect the p300 HAT-histone H4 interaction
